According to ChEMBL document CHEMBL1137710, “Synthesis and in vitro antitumor activity of new quinoxaline derivatives” (2009):

Assays:
Format in all cases: functional
NCI-H460 = assay: Anticancer activity against human NCI-H460 cells assessed as cell growth at 100 uM after 48 hrs by sulforhodamine B assay; conditions: NCI-H460, 48 h, read-out: Activity
MCF7 [1] = assay: Anticancer activity against human MCF7 cells assessed as cell growth at 100 uM after 48 hrs by sulforhodamine B assay; conditions: MCF7, 48 h, read-out: Activity
SF-268 [2] = assay: Anticancer activity against human SF268 cells assessed as cell growth at 100 uM after 48 hrs by sulforhodamine B assay; conditions: SF-268, 48 h, read-out: Activity
HL-60(TB) = assay: Growth inhibition of human HL-60(TB) cells after 48 hrs by sulforhodamine B assay; conditions: HL-60, 48 h
How it was run: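 Tested only on compounds active in a three-line prescreen, in the NCI 60-human-tumour-cell-line panel over a 5-log dose range. Values come from dose–response curves as log10 molar GI50, the concentration inhibiting 50% net cell growth. Log10 TGI (total growth inhibition) and log10 LC50 (50% net cell death) were derived too. Mean graph midpoints include insensitive lines at the highest concentration tested.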

K562 = assay: Growth inhibition of human K562 cells after 48 hrs by sulforhodamine B assay; conditions: K562, 48 h
How it was run: (§1)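 NCI 60-human-tumor-cell-line panel, with compounds tested over a 5-log dose range. Values are taken from dose-response curves as log10 molar concentrations: GI50 is 50% net growth inhibition, TGI is total growth inhibition, and LC50 is 50% net cell death.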

[3] = Growth inhibition of human […] cells after 48 hrs by sulforhodamine B assay; how it was run: as §1
HOP-62 = assay: Growth inhibition of human HOP62 cells after 48 hrs by sulforhodamine B assay; conditions: HOP-62, 48 h; how it was run: as §1
NCI-H322M = assay: Growth inhibition of human NCI-H322M cells after 48 hrs by sulforhodamine B assay; how it was run: as §1
NCI-H522 = assay: Growth inhibition of human NCI-H522 cells after 48 hrs by sulforhodamine B assay; conditions: NCI-H522, 48 h; how it was run: as §1
SW-620 = assay: Growth inhibition of human SW620 cells after 48 hrs by sulforhodamine B assay; conditions: SW-620, 48 h
How it was run: (§2)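 Run in the NCI 60-human-tumour-cell-line panel, tested over a 5-log dose range. Dose–response curves gave three values per cell line, each as a log10 molar concentration: GI50 (50% inhibition of net cell growth), TGI (total inhibition of net growth) and LC50 (50% net cell death). The mean graph midpoint is the arithmetic mean over all lines, with insensitive lines entered at the highest concentration tested.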

SF-268 [4] = assay: Growth inhibition of human SF268 cells after 48 hrs by sulforhodamine B assay; conditions: SF-268, 48 h; how it was run: as §1
SNB-19 = assay: Growth inhibition of human SNB19 cells after 48 hrs by sulforhodamine B assay; conditions: SNB-19, 48 h; how it was run: as §2
U-251 = assay: Growth inhibition of human U251 cells after 48 hrs by sulforhodamine B assay; conditions: U-251, 48 h; how it was run: as §2
LOX IMVI = assay: Growth inhibition of human LOXIMVI cells after 48 hrs by sulforhodamine B assay; how it was run: as §1
M14 = assay: Growth inhibition of human M14 cells after 48 hrs by sulforhodamine B assay; conditions: M14, 48 h; how it was run: as §1
SK-MEL-28 = assay: Growth inhibition of human SK-MEL-28 cells after 48 hrs by sulforhodamine B assay; conditions: SK-MEL-28, 48 h; how it was run: as §1
UACC-62 = assay: Growth inhibition of human UACC62 cells after 48 hrs by sulforhodamine B assay; conditions: UACC-62, 48 h; how it was run: as §2
IGROV-1 = assay: Growth inhibition of human IGROV1 cells after 48 hrs by sulforhodamine B assay; conditions: IGROV-1, 48 h; how it was run: as §1
OVCAR-3 = assay: Growth inhibition of human OVCAR-3 cells after 48 hrs by sulforhodamine B assay; conditions: OVCAR-3, 48 h; how it was run: as §1
OVCAR-4 = assay: Growth inhibition of human OVCAR4 cells after 48 hrs by sulforhodamine B assay; conditions: OVCAR-4, 48 h; how it was run: as §1
OVCAR-8 = assay: Growth inhibition of human OVCAR8 cells after 48 hrs by sulforhodamine B assay; conditions: OVCAR-8, 48 h; how it was run: as §1
786-0 = assay: Growth inhibition of human 786-0 cells after 48 hrs by sulforhodamine B assay; conditions: 786-0, 48 h; how it was run: as §1
CAKI-1 = assay: Growth inhibition of human Caki1 cells after 48 hrs by sulforhodamine B assay; conditions: CAKI-1, 48 h; how it was run: as §1
UO-31 = assay: Growth inhibition of human UO31 cells after 48 hrs by sulforhodamine B assay; conditions: UO-31, 48 h; how it was run: as §2
PC-3 = assay: Growth inhibition of human PC3 cells after 48 hrs by sulforhodamine B assay; conditions: PC-3, 48 h; how it was run: as §1
NCI/ADR-RES = assay: Growth inhibition of human NCI/ADR-RES cells after 48 hrs by sulforhodamine B assay; how it was run: as §1
[5] = Growth inhibition of human Hs 578T cells after 48 hrs by sulforhodamine B assay; how it was run: as §1
MDA-MB-435 = assay: Growth inhibition of human MDA-MB-435 cells after 48 hrs by sulforhodamine B assay; conditions: MDA-MB-435, 48 h; how it was run: as §1
MCF7 [6] = assay: Growth inhibition of human MCF7 cells after 48 hrs by sulforhodamine B assay; conditions: MCF7, 48 h; how it was run: as §1
[7] = read-out: pLC50 (the source's name) (converted)

In the case of `COc1cc(OC)cc(Oc2nc3cc(N)cc(N)c3nc2-c2ccccc2)c1`, the growth at 100 µM (NCI-H460) is reported as 2%, the growth at 100 µM (MCF7 [1]) is reported as 0% and the growth at 100 µM (SF-268 [2]) is reported as 1%. It also gave a GI50 (HL-60(TB)) of 3.09 µM, a TGI (HL-60(TB); read-out: pTGI (converted)) of 25.7 µM and a GI50 (K562) of 3.8 µM. For the same molecule, the TGI (K562; read-out: pTGI (converted)) was 32.4 µM, the GI50 [3] was 2.88 µM and the TGI ([3]; read-out: pTGI (converted)) was 8.51 µM. It also gave a GI50 (HOP-62) of 2.14 µM, a TGI (HOP-62; read-out: pTGI (converted)) of 12.9 µM and a GI50 (NCI-H322M) of 2.24 µM. It also gave a TGI (NCI-H322M; read-out: pTGI (converted)) of 15.1 µM, a GI50 (NCI-H522) of 0.891 µM and a TGI (NCI-H522; read-out: pTGI (converted)) of 4.27 µM. It also gave a GI50 (SW-620) of 2.24 µM, a CC50 (SW-620; [7]) of 31.6 µM and a TGI (SW-620; read-out: pTGI (converted)) of 10.2 µM. For the same molecule, the GI50 (SF-268 [4]) was 1.74 µM, the TGI (SF-268 [4]; read-out: pTGI (converted)) was 7.08 µM and the GI50 (SNB-19) was 2.51 µM. The TGI (SNB-19; read-out: pTGI (converted)) was 12.6 µM, the GI50 (U-251) was 2.63 µM and the TGI (U-251; read-out: pTGI (converted)) was 10.7 µM. It also gave a GI50 (LOX IMVI) of 2.95 µM, a TGI (LOX IMVI; read-out: pTGI (converted)) of 12.9 µM and a GI50 (M14) of 1.58 µM. It also gave a CC50 (M14; [7]) of 28.8 µM, a TGI (M14; read-out: pTGI (converted)) of 7.76 µM and a GI50 (SK-MEL-28) of 3.16 µM. The CC50 (SK-MEL-28; [7]) was 38.9 µM, the TGI (SK-MEL-28; read-out: pTGI (converted)) was 15.5 µM and the GI50 (UACC-62) was 4.07 µM. It also gave a CC50 (UACC-62; [7]) of 47.9 µM, a TGI (UACC-62; read-out: pTGI (converted)) of 18.2 µM and a GI50 (IGROV-1) of 2.63 µM. For the same molecule, the CC50 (IGROV-1; [7]) was 38 µM, the TGI (IGROV-1; read-out: pTGI (converted)) was 12.3 µM and the GI50 (OVCAR-3) was 2.24 µM. For the same molecule, the CC50 (OVCAR-3; [7]) was 55 µM, the TGI (OVCAR-3; read-out: pTGI (converted)) was 8.71 µM and the GI50 (OVCAR-4) was 2.88 µM. For the same molecule, the CC50 (OVCAR-4; [7]) was 58.9 µM, the TGI (OVCAR-4; read-out: pTGI (converted)) was 16.2 µM and the GI50 (OVCAR-8) was 2.88 µM. The CC50 (OVCAR-8; [7]) was 50.1 µM, the TGI (OVCAR-8; read-out: pTGI (converted)) was 16.2 µM and the GI50 (786-0) was 15.1 µM. It also gave a CC50 (786-0; [7]) of over 100 µM, a TGI (786-0; read-out: pTGI (converted)) of 41.7 µM and a GI50 (CAKI-1) of 16.2 µM. It also gave a CC50 (CAKI-1; [7]) of 79.4 µM, a TGI (CAKI-1; read-out: pTGI (converted)) of 36.3 µM and a GI50 (UO-31) of 11.5 µM. It also gave a CC50 (UO-31; [7]) of 72.4 µM, a TGI (UO-31; read-out: pTGI (converted)) of 28.8 µM and a GI50 (PC-3) of 10.2 µM. It also gave a CC50 (PC-3; [7]) of 72.4 µM, a TGI (PC-3; read-out: pTGI (converted)) of 27.5 µM and a GI50 (NCI/ADR-RES) of 1.12 µM. The CC50 (NCI/ADR-RES; [7]) was 18.2 µM, the TGI (NCI/ADR-RES; read-out: pTGI (converted)) was 3.89 µM and the GI50 [5] was 1.32 µM. It also gave a CC50 [5, 7] of 25.7 µM, a TGI ([5]; read-out: pTGI (converted)) of 4.17 µM and a GI50 (MDA-MB-435) of 0.389 µM. The CC50 (MDA-MB-435; [7]) was 5.01 µM, the TGI (MDA-MB-435; read-out: pTGI (converted)) was 1.82 µM and the GI50 (MCF7 [6]) was 1.7 µM. It also gave a CC50 (MCF7 [6]; [7]) of 14.5 µM and a TGI (MCF7 [6]; read-out: pTGI (converted)) of 4.57 µM.
